Test results: ChEMBL document CHEMBL1145175, “Investigations on the effects of basic side chains on the hormonal profile of (4R,5S)/(4S,5R)-4,5-bis(4-hydroxyphenyl)-2-imidazolines” (J Med Chem, 2005)

Experiments:
Estrogen receptor [1] = molecular target: T1, Estrogen receptor (Homo sapiens, UniProt P03372); test: Effective concentration against estrogen receptor alpha of MCF-7-2a cells
T1 sequence (P03372 whole entry): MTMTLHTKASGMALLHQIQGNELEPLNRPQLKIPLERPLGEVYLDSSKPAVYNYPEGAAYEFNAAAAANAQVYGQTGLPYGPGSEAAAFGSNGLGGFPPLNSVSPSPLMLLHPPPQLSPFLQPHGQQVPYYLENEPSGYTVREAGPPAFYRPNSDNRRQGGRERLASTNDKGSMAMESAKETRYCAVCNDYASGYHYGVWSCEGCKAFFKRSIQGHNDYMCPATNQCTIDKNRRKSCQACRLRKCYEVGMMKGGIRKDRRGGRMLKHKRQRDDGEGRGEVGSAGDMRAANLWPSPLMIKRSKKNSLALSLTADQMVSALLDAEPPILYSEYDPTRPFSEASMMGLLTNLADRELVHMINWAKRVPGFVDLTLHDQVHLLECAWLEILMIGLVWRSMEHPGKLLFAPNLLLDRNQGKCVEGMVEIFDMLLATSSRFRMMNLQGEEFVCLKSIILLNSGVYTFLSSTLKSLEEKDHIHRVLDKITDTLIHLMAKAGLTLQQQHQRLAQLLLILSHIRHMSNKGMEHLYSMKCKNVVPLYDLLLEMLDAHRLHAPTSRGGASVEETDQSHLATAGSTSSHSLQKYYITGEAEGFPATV

Estrogen receptor beta [2] = molecular target: T2, Estrogen receptor beta (Homo sapiens, UniProt Q92731); test: Effective concentration against estrogen receptor beta of […]
T2 sequence (Q92731 whole entry): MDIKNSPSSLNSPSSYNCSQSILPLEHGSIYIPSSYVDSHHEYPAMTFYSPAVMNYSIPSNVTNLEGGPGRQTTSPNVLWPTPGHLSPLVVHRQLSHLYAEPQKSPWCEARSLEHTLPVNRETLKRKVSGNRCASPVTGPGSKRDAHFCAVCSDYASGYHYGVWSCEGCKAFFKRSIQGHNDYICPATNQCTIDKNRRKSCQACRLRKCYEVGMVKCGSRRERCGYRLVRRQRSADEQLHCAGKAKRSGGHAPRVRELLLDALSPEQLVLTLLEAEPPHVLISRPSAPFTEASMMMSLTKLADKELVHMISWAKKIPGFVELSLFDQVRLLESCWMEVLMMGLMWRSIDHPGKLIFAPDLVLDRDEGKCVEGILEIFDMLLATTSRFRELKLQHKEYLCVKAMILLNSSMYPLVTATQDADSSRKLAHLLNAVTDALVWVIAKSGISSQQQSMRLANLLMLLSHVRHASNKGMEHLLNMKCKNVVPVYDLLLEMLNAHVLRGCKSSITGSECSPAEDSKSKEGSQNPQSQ
In short: (§1)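 U-2 OS cells grown in charcoal-treated FCS medium were transiently co-transfected with pSG5-ERβ FL (0.05 µg) and (ERE)2luc+ reporter (5 µg) using Fugene6, then pooled and reseeded. Compounds were added at 10^-5 to 10^-10 M in 0.1% DMSO for 21 h. Luciferase RLU was normalised to crystal-violet cell mass, in triplicate, and expressed as % of the E2 plateau.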

Estrogen receptor beta [3] = molecular target: T2, Estrogen receptor beta; test: Percent inhibition of 0.30 nM estradiol activity on estrogen receptor beta in MCF-7-2a cells at 10 uM; type: cell-based; settings: in the assay text read “U-2 OS cells” for “MCF-7-2a cells”
In short: (§2)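 Antagonist mode used U-2 OS cells transiently co-transfected with pSG5-ERβ FL and (ERE)2luc+ in charcoal-stripped medium. Compounds at 10^-5 to 10^-13 M were co-incubated with E2 at 3.0 × 10^-10 M for 21 h. Luciferase luminescence was normalised to crystal-violet cell mass, in triplicate, and reported as % inhibition of the E2 signal.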

Estrogen receptor beta [4] = molecular target: T2, Estrogen receptor beta; test: Percent activation of estrogen receptor beta in luciferase assay at 10 uM; in short: as §1
Estrogen receptor beta [5] = molecular target: T2, Estrogen receptor beta; test: Percent inhibition of 0.30 nM estradiol activity on estrogen receptor beta in U-2 OS cells at 10 uM
Estrogen receptor beta [6] = molecular target: T2, Estrogen receptor beta; test: Inhibition of estrogen receptor beta in […] at 10 uM; type: cell-based; in short: as §2
Estrogen receptor [7] = molecular target: T1, Estrogen receptor; test: Inhibition of estrogen receptor alpha in MCF-7-2a cells at 10 uM; type: cell-based
Estrogen receptor beta [8] = molecular target: T2, Estrogen receptor beta; test: Inhibition of estrogen receptor beta at 10 uM

| Compound | EC50 (Estrogen receptor [1]) | EC50 (Estrogen receptor beta [2]) | inhibition (Estrogen receptor beta [3]) | Activation (Estrogen receptor beta [4]) | inhibition (Estrogen receptor beta [5]) | IC50 (Estrogen receptor beta [6]) | IC50 (Estrogen receptor [7]) | IC50 (Estrogen receptor beta [8]) |
| --- | --- | --- | --- | --- | --- | --- | --- | --- |
| CN(C)CCOc1ccc([C@H]2NC=N[C@H]2c2ccc(O)cc2Cl)c(Cl)c1 | 1.5 µM | 3.55 µM | – | – | – | – | – | – |
| Oc1ccc([C@@H]2N=CN[C@@H]2c2ccc(OCCN3CCCCC3)cc2)cc1 | – | – | 12% | 26% | – | – | – | – |
| CCC1=N[C@H](c2ccc(OCCN3CCCCC3)cc2Cl)[C@H](c2ccc(O)cc2Cl)N1 | – | 2.8 µM | – | 92% | 75% | 6 µM | – | – |
| Oc1ccc([C@@H]2N=CN[C@@H]2c2ccc(OCCN3CCCC3)cc2Cl)c(Cl)c1 | 1.82 µM | 0.47 µM | 30% | 105% | – | – | – | – |
| CCC1=N[C@H](c2ccc(OCCN3CCCCC3)cc2)[C@H](c2ccc(O)cc2)N1 | – | 0.5 µM | – | 95% | 57% | – | 0.038 µM | 9 µM |
| Oc1cc(Cl)c([C@@H]2N=CN[C@@H]2c2ccc(OCCN3CCCCC3)cc2Cl)c(Cl)c1 | 0.085 µM | 0.4 µM | 0% | 103% | – | – | – | – |

The next lines start with the values.

| EC50 (Estrogen receptor [1]) | EC50 (Estrogen receptor beta [2]) | inhibition (Estrogen receptor beta [3]) | Activation (Estrogen receptor beta [4]) | inhibition (Estrogen receptor beta [5]) | IC50 (Estrogen receptor beta [6]) | IC50 (Estrogen receptor [7]) | IC50 (Estrogen receptor beta [8]) | Compound |
| --- | --- | --- | --- | --- | --- | --- | --- | --- |
| – | – | 4% | 75% | – | – | – | – | CN(C)CCOc1ccc([C@H]2N=CN[C@H]2c2ccc(O)cc2Cl)c(Cl)c1 |
| 3.47 µM | – | 0% | 36% | – | – | – | – | CN(C)CCOc1ccc([C@H]2N=CN[C@H]2c2ccc(O)cc2)cc1 |
| 1.7 µM | 0.6 µM | 0% | 60% | – | – | – | – | Oc1ccc([C@@H]2N=CN[C@@H]2c2ccc(OCCN3CCCCC3)cc2Cl)c(Cl)c1 |
